Source: PubChem BioAssay (SRMLSC)
Only a selection was taken, and hits are over-represented in it overall.
PostGolgi yeast – phenotypic screen on post-Golgi transport, primary screen; hit rate 0.9% among 98,000; post-Golgi transport phenotypic cell assay; inhibition, % at 10 µM;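 further: yeast cells grown in 1536-well plates; yeast grown about 18 h at 30C before absorbance read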
BB579 growth dn – growth inhibitors of yeast BB579 in restrictive medium, primary screen, yeast lifespan-shortening project, S. cerevisiae; hit rate 0.51% among 140,000; OD615, 48 h; AID 804, 2007; inhibition, % at 10 µM;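 active means inhibition above a set limit, 3 SD over the mean compound inhibition, cut at about 44% in these data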
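System: Saccharomyces cerevisiae DeaD strain BB579, replicative lifespan model yeast | Buffer or medium: Restrictive glucose-based CSMM-D medium | Times: 4 h preincubation and 48 h exposure at 30 °C | Detection: OD615 turbidity measurement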
PostGolgi ctrl – growth inhibition of yeast control strain, primary screen, counter-screen for post-Golgi transport modulator project; efflux-deficient yeast background strain, growth absorbance A615, 16 h; inhibition, % at 10 µM; hit rate 5% among 98,000
Yeast lifespan up – compounds extending yeast replicative lifespan, primary screen, S. cerevisiae, OD615; S. cerevisiae growth with nicotinamide; deaD strain in restrictive glucose medium; hit rate 0.68% among 130,000; inhibition of the nicotinamide effect, % at 10 µM;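 active means inhibition above a set limit, placed 3 SD over the median of all compounds, cut at about 26% in these data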;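 further: 0% = nicotinamide-treated wells and 100% = cells grown without nicotinamide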
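Assay system: engineered S. cerevisiae DeaD replicative-lifespan strain, galactose-grown log-phase cells; medium: restrictive CSMM-D dextrose medium; also added: nicotinamide, 1.5 mM, co-present with compound; schedule: 48 h compound exposure at 30 °C, humidified; detection: absorbance at 615 nm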
The depositor's hits bear a star; . = no result shown. Unless noted, no stated cut-off is given here; in the data, active means inhibition above about 30%; inactive means the rest.

SMILES	PostGolgi yeast	BB579 growth dn	PostGolgi ctrl	Yeast lifespan up
CCN1C(=O)C(CC(=O)Nc2ccc(OC)cc2)N(Cc2ccc3c(c2)OCO3)C1=S (configuration not stated)	.	-12.3	.	4.4
O=C(c1ccccc1CCc1ccccc1)N1CCN(c2ccccn2)CC1	0.6	-49.5	20.1	18.5
NC(=O)C1(N2CCCCC2)CCN(c2nc(-c3ccc(Br)cc3)cs2)CC1	6.0	-41.3	60.4*	-13.6
COc1ccc(C2/C(=C(/O)c3ccccc3)C(=O)C(=O)N2CC(C)O)c(OC)c1 (configuration not stated)	-10.8	-17.5	-4.9	-9.7
COc1ccc(-c2cc(C(F)(F)F)n3nc(C)cc3n2)cc1	-2.7	-64.9	3.7	-8.1
N#Cc1c(NC(=O)c2ccccc2Cl)n(Cc2ccccc2)c2nc3ccccc3nc12	.	-40.6	.	2.4
O=C(NCc1ccc(OC(F)(F)F)cc1)C1CC(c2c(Cl)cccc2Cl)=NO1 (configuration not stated)	-5.0	-52.5	30.8*	-21.6
CCC(C)NCCCOc1c(C)cc(C)cc1Br (configuration not stated)	.	2.7	.	-1.2
O=C1C(=C(c2ccccc2)c2ccccc2)Nc2ccccc21	-1.1	-18.2	17.4	4.8
COc1ccc2c3c(cccc13)C(=O)N(O)C2=O	.	-26.0	.	58.1*
Cc1onc(-c2ccccc2)c1C(=O)NC(=S)NNC(=O)c1ccc(O)cc1O	.	80.1*	.	0.1
CCOCCCNC(=O)C1CCN(S(=O)(=O)N2CCCCC2)CC1	-10.1	6.6	12.5	-4.1
O=C(CC(O)(c1ccccc1)C(F)(F)C(F)F)c1cccs1 (configuration not stated)	-1.6	11.7	8.1	-13.5
COc1ccccc1CNC(=O)C(CCSC)NS(=O)(=O)c1ccc2c(c1)oc(=O)n2C (configuration not stated)	-3.2	-8.5	10.1	86.6*
CC(=O)N(C(C)=O)c1c(C#N)c(C)n(-c2ccccc2)c1C(=O)c1ccccc1	4.1	-52.2	-2.2	32.0*
Cc1cc(C(=O)OCC(=O)N2CCN(C(=O)c3ccco3)CC2)c(C)n1-c1ccc(F)cc1	-5.7	-45.4	6.7	-1.9
CCCOc1ccc(-c2csc(NC(=O)CN3C(=O)CCC3=O)n2)cc1	.	-8.3	.	-1.0
Cc1cc(C)cc(OCC(=O)Nc2ccc(N3CCN(C(=O)c4ccco4)CC3)cc2)c1	-1.9	-16.5	-2.5	-15.9
COC(=O)c1sc(S(=O)(=O)Nc2ccc(Br)cc2)c(C(=O)OC)c1C	.	-12.2	.	41.9*
NC(=O)c1cc(N)ccc1N1CCCC1	1.4	-36.6	31.8*	-4.0
O=C(Nc1cccc(C(F)(F)F)c1)N(Cc1ccc(Cl)cc1)CC(O)C(F)(F)F (configuration not stated)	-10.2	-14.1	51.3*	-19.0
CC(=O)Nc1ccccc1NS(=O)(=O)c1ccc(Cl)cc1	36.4*	-61.5	4.6	2.3
COC(=O)c1cn(Nc2ncc(C(F)(F)F)cc2Cl)c(=O)c2ccccc12	-5.0	-36.7	39.9*	-5.0
CCC1C/C(=C\c2cccnc2)C(=O)/C(=C/c2cccnc2)C1 (configuration not stated)	.	-12.7	.	83.6*
CCc1cc(N2CCOCC2)cc2c1[nH]c1ccccc12	-11.1	-32.5	35.7*	-5.8
SMILES	PostGolgi yeast	BB579 growth dn	PostGolgi ctrl	Yeast lifespan up
CCOc1ccc(C2/C(=C(/O)c3ccc(F)cc3)C(=O)C(=O)N2CCCN(C)C)cc1 (configuration not stated)	-6.4	-63.9	44.1*	-12.4
O=C(N/N=C/c1ccc([N+](=O)[O-])o1)c1cc(-c2cccc(Br)c2)nc2ccccc12	102.5*	-67.5	35.6*	-8.6
O=[N+]([O-])c1c(C(Cl)Cl)nn(-c2ccccc2)c1N1CCCC1	-0.8	-42.5	31.0*	45.2*
C=CCn1nnc2sc3c(c2c1=O)CCC(C)C3 (configuration not stated)	3.8	-75.0	10.2	4.7
COC(=O)c1ccccc1NC(=O)N1CCN(S(=O)(=O)c2ccc(Cl)cc2)CC1	3.1	-3.5	42.7*	-14.0
CCOc1ccc(-c2nc(N)ncc2-c2ccc(OC)cc2)c(O)c1	.	-65.7	.	-3.5
CC1CN(C(=O)CSc2nnc3c(Cl)cc(Cl)cn23)CC(C)O1 (configuration not stated)	-3.0	-18.1	-0.7	-6.0
c1ccc(-n2c(-c3ccco3)nnc2-c2ccco2)cc1	-1.4	47.5*	16.8	-9.4
Cc1cc(C)c(C#N)c(SCS(=O)Cc2ccc(Cl)cc2)n1 (configuration not stated)	8.7	-9.8	37.7*	-11.1
COc1cc(C(=O)O/N=C2/C=C(C)C(=O)C=C2C)cc(OC)c1OC	.	-35.4	.	15.9
Oc1c(Cl)cc(Cl)cc1Sc1cc(Cl)cc(Cl)c1O	.	53.0*	.	10.9
Cc1ccc(S(=O)(=O)Nc2ccc3c(c2)CCC3)cc1	.	-40.3	.	9.0
Cc1cccc(C(=O)Nc2ccccc2C(=O)OCC(=O)Nc2ccc(C#N)cc2)c1	.	-26.7	.	-2.4
CCC(C(=O)c1ccccc1)N(C(=O)c1ccccc1Cl)N1C(=O)C2C3C=CC(C3)C2C1=O (configuration not stated)	-5.0	-7.8	3.8	-10.0
COC(=O)C1=C(C)N=C2SC(C)C(=O)N2C1c1cccs1 (configuration not stated)	16.7	-26.7	6.1	-8.3
COc1ccc(CC(C(=O)Nc2cccc(F)c2)c2nn[nH]n2)c(OC)c1 (configuration not stated)	-1.8	-4.4	15.8	-13.6
